From ChEMBL document CHEMBL2169809, “Identification of high-affinity P2Y₁₂ antagonists based on a phenylpyrazole glutamic acid piperazine backbone” (J Med Chem, 2012)

Columns and labels:
Platelet [1] = assay: Inhibition of ADP-stimulated platelet aggregation in human platelet rich plasma by light transmission aggregometry based Born method; type: functional, cell-based
Platelet [2] = assay: Inhibition of ADP-stimulated platelet aggregation in human platelet rich plasma by 96-well format based turbidimetric method; type: functional
Procedure, shortened: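 Citrated (ACD-A) donor blood was spun at 150g for 15 min at room temperature to give PRP. PRP was adjusted with PPP to 3 × 10^8 platelets/mL. Compound, diluted in NaCl, was preincubated with hPRP for 5 min before ADP was added.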

P2Y purinoceptor 12 = P2Y purinoceptor 12 (Homo sapiens, UniProt Q9H244); assay: Displacement of [33P]2-MeS-ADP from human recombinant P2Y12 receptor expressed in CHO cell membranes by scintillation counting method
P2Y purinoceptor 12, sequence (Q9H244 whole entry): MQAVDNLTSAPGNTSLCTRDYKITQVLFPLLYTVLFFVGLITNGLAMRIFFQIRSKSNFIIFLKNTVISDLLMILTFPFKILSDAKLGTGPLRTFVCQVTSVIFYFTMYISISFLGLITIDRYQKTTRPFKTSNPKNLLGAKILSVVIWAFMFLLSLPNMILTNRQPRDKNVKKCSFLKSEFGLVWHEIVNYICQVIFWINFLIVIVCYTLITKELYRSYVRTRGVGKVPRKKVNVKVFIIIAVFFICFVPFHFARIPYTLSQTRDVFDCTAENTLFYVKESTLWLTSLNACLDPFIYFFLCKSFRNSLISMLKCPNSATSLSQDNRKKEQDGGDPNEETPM

Platelet [3] = assay: Inhibition of collagen-stimulated platelet aggregation in human isolated platelets by light transmission aggregometry based Born method; type: functional, cell-based
Procedure, shortened: (§1)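 Platelets were pelleted from PRP (430g, 20 min, room temperature) and resuspended in modified Tyrode's buffer (145 mM NaCl, 5 mM KCl, 5.5 mM glucose, 15 mM Hepes, pH 7.4). CaCl2 (0.5 mM final) was added for 2 min at 37 °C, then fibrinogen (1 mg/mL final), then antagonist. Agonist was ADP, collagen or thrombin (0.1 U/mL final). Born aggregometry with stirring; % inhibition from AUC; IC50 from at least triplicate runs.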

Platelet [4] = assay: Inhibition of thrombin-stimulated platelet aggregation in human isolated platelets by light transmission aggregometry based Born method; type: functional, cell-based; procedure, shortened: as §1
Platelet [5] = assay: Inhibition of ADP-stimulated platelet aggregation in human isolated platelets by light transmission aggregometry based Born method; type: functional, cell-based; procedure, shortened: as §1

| Structure (SMILES) | IC50 (Platelet [1]) [nM] | IC50 (Platelet [2]) [nM] | Ki (P2Y purinoceptor 12) [nM] | IC50 (Platelet [3]) [nM] | IC50 (Platelet [4]) [nM] | IC50 (Platelet [5]) [nM] |
| --- | --- | --- | --- | --- | --- | --- |
| CCOC(=O)N1CCN(C(=O)[C@H](CCc2nnn[nH]2)NC(=O)c2cc(OCC(=O)N3CCC[C@H]3C(=O)NC3CCC3)n(-c3ccccc3)n2)CC1 | 69 | 40 | 5 | – | – | – |
| CCCCOC(=O)N1CCN(C(=O)[C@H](CCc2nnn[nH]2)NC(=O)c2cc(OCC(=O)N3CCC[C@H]3C(=O)NC3CCC3)n(-c3ccccc3)n2)CC1 | 79 | 50 | – | – | – | – |
| CCOC(=O)N1CCN(C(=O)[C@H](CCO)NC(=O)c2cc(OCC(=O)N3CCC[C@H]3C(=O)NC3CCC3)n(-c3ccccc3)n2)CC1 | 120 | 210 | 23 | – | – | – |
| CCCCOC(=O)N1CCN(C(=O)[C@H](CCCO)NC(=O)c2cc(OCC(=O)N3CCC[C@H]3C(=O)NC3CCC3)n(-c3ccccc3)n2)CC1 | 70 | 92 | 6.5 | – | – | – |
| CCOC(=O)N1CCN(C(=O)CNC(=O)c2cc(OCC(=O)N3CCC[C@H]3C(=O)NC3CCC3)n(-c3ccccc3)n2)CC1 | 100 | 90 | 107 | > 2000 | > 2000 | 99 |
| CCCCOC(=O)NC1CCN(C(=O)[C@H](CCC(=O)O)NC(=O)c2cc(OCC(=O)N3CCC[C@H]3C(=O)NC3CCC3)n(-c3ccccc3)n2)C1 (stereo not given in full) | – | 1880 | 82 | – | – | – |
| CCCCOC(=O)N1CCC(NC(=O)[C@H](CCC(=O)O)NC(=O)c2cc(OCC(=O)N3CCC[C@H]3C(=O)NC3CCC3)n(-c3ccccc3)n2)C1 (stereo not given in full) | – | > 5000 | 193 | – | – | – |
| COc1cccc(N2CCN(C(=O)[C@H](CCC(=O)O)NC(=O)c3cc(OCC(=O)N4CCC[C@H]4C(=O)NC4CCC4)n(-c4ccccc4)n3)CC2)c1 | – | 790 | 30 | – | – | – |
| O=C(O)CC[C@H](NC(=O)c1cc(OCC(=O)N2CCC[C@H]2C(=O)NC2CCC2)n(-c2ccccc2)n1)C(=O)N1CCC(C(=O)c2ccccc2)CC1 | – | 1330 | 40 | – | – | – |
| O=C(O)CC[C@H](NC(=O)c1cc(OCC(=O)N2CCC[C@H]2C(=O)NC2CCC2)n(-c2ccccc2)n1)C(=O)N1CCN(C(=O)c2ccccc2)CC1 | – | 1230 | 130 | – | – | – |
| CCCOC(=O)N1CCN(C(=O)[C@H](CCC(=O)O)NC(=O)c2cc(OCC(=O)N3CCC[C@H]3C(=O)NC3CCC3)n(-c3ccccc3)n2)CC1 | 30 | 21 | 3.1 | – | – | – |
| CCCCOC(=O)N1CCN(C(=O)[C@H](CCC(=O)O)NC(=O)c2cc(OCC(=O)N3CCC[C@H]3C(=O)NC3CCC3)n(-c3ccccc3)n2)CC1 | 13 | 19 | 0.8 | – | – | – |
| CCOC(=O)N1CCN(C(=O)[C@H](CCC(=O)O)NC(=O)c2cc(OCC(=O)N3CCC[C@H]3C(=O)NCC3CCC3)n(-c3ccccc3)n2)CC1 | 72 | 100 | 19 | – | – | – |
| CCOC(=O)N1CCN(C(=O)[C@H](CCC(=O)O)NC(=O)c2cc(OCC(=O)N3CC[C@H]3C(=O)NC3CCC3)n(-c3ccccc3)n2)CC1 | – | 76 | 42 | – | – | – |
| CCOC(=O)N1CCN(C(=O)[C@H](CCC(=O)O)NC(=O)c2cc(OCC(=O)N3CCC(C(=O)NC4CCC4)C3)n(-c3ccccc3)n2)CC1 (stereo not given in full) | – | 3130 | 238 | – | – | – |
| CCOC(=O)N1CCN(C(=O)[C@H](CCC(=O)O)NC(=O)c2cc(OCC(=O)N3CC(C(=O)NC4CCC4)C3)n(-c3ccccc3)n2)CC1 | – | 2940 | 613 | – | – | – |
| CCOC(=O)N1CCN(C(=O)[C@H](CCC(=O)O)NC(=O)c2cc(OCC(=O)N3CCC[C@H]3C(=O)N3CCCC3)n(-c3ccccc3)n2)CC1 | – | 600 | 219 | – | – | – |
| CCOC(=O)N1CCN(C(=O)[C@H](CCC(=O)O)NC(=O)c2cc(OCC(=O)N3CCC[C@H]3C(=O)N3CCCCC3)n(-c3ccccc3)n2)CC1 | 73 | 70 | 56 | – | – | – |
| CCOC(=O)N1CCN(C(=O)[C@H](CCC(=O)O)NC(=O)c2cc(OCC(=O)N3CCC[C@H]3c3nc(C)c[nH]3)n(-c3ccccc3)n2)CC1 | – | 380 | 56 | – | – | – |
| CCOC(=O)N1CCC(NC(=O)[C@H](CCC(=O)O)NC(=O)c2cc(OCC(=O)N3CCC[C@H]3C(=O)NC3CCC3)n(-c3ccccc3)n2)CC1 | – | > 5000 | > 5000 | – | – | – |
| CCCCOC(=O)NC1CCN(C(=O)[C@H](CCC(=O)O)NC(=O)c2cc(OCC(=O)N3CCC[C@H]3C(=O)NC3CCC3)n(-c3ccccc3)n2)CC1 | 120 | 55 | 22 | – | – | – |

| Structure (SMILES) | IC50 (Platelet [1]) [nM] | IC50 (Platelet [2]) [nM] | Ki (P2Y purinoceptor 12) [nM] | IC50 (Platelet [3]) [nM] | IC50 (Platelet [4]) [nM] | IC50 (Platelet [5]) [nM] |
| --- | --- | --- | --- | --- | --- | --- |
| CCOC(=O)N1CCN(C(=O)[C@H](CCC(=O)O)NC(=O)c2cc(OCC(=O)N3CCCC3=O)n(-c3ccccc3)n2)CC1 | – | 900 | 173 | – | – | – |
| CCOC(=O)N1CCN(C(=O)[C@H](CCC(=O)O)NC(=O)c2cc(OCC(=O)N3CCC[C@H]3C(N)=O)n(-c3ccccc3)n2)CC1 | – | 3100 | 283 | – | – | – |
| CCOC(=O)N1CCN(C(=O)[C@H](CCC(=O)O)NC(=O)c2cc(OCC(=O)N3CCC[C@H]3C(=O)NC)n(-c3ccccc3)n2)CC1 | – | 1460 | 536 | – | – | – |
| CCNC(=O)[C@@H]1CCCN1C(=O)COc1cc(C(=O)N[C@@H](CCC(=O)O)C(=O)N2CCN(C(=O)OCC)CC2)nn1-c1ccccc1 | – | 475 | 303 | – | – | – |
| CCCNC(=O)[C@@H]1CCCN1C(=O)COc1cc(C(=O)N[C@@H](CCC(=O)O)C(=O)N2CCN(C(=O)OCC)CC2)nn1-c1ccccc1 | 91 | 58 | 66 | – | – | – |
| CCOC(=O)N1CCN(C(=O)[C@H](CCC(=O)O)NC(=O)c2cc(OCC(=O)N3CCC[C@H]3C(=O)NC(C)(C)C)n(-c3ccccc3)n2)CC1 | 70 | 17 | 41 | – | – | – |
| CCOC(=O)N1CCN(C(=O)[C@H](CCC(=O)O)NC(=O)c2cc(OCC(=O)N3CCC[C@H]3C(=O)NC3CC3)n(-c3ccccc3)n2)CC1 | – | 13 | 105 | – | – | – |
| CCOC(=O)N1CCN(C(=O)[C@H](CCC(=O)O)NC(=O)c2cc(OCC(=O)N3CCC[C@H]3C(=O)NC3CCCC3)n(-c3ccccc3)n2)CC1 | 38 | 13 | 20 | – | – | – |
| CCOC(=O)N1CCN(C(=O)[C@H](CCC(=O)O)NC(=O)c2cc(OCC(=O)N3CCC[C@H]3C(=O)N(C)C3CCC3)n(-c3ccccc3)n2)CC1 | – | 220 | 27 | – | – | – |
| CCOC(=O)N1CCN(C(=O)[C@H](CCC(=O)O)NC(=O)c2cc(OC(C)(C)C(=O)OCC)c3ccc(C)cc3n2)CC1 | – | 2600 | 86 | – | – | – |
| CCOC(=O)COc1cc(C(=O)N[C@@H](CCC(=O)O)C(=O)N2CCN(C(=O)OCC)CC2)nn1-c1ccccc1 | 2480 | 2250 | 372 | – | – | – |
| CCOC(=O)N1CCN(C(=O)[C@H](CCC(=O)O)NC(=O)c2cc(OCC(=O)C(C)(C)C)n(-c3ccccc3)n2)CC1 | 2460 | 3730 | 242 | – | – | – |
| CCOC(=O)N1CCN(C(=O)[C@H](CCC(=O)O)NC(=O)c2cc(OCC(=O)C3CC3)n(-c3ccccc3)n2)CC1 | 2510 | 2600 | 249 | – | – | – |
| CCOC(=O)N1CCN(C(=O)[C@H](CCC(=O)O)NC(=O)c2cc(OCC(=O)C3CCC3)n(-c3ccccc3)n2)CC1 | – | 7410 | 574 | – | – | – |
| CCOC(=O)N1CCN(C(=O)[C@H](CCC(=O)O)NC(=O)c2cc(OCC(N)=O)n(-c3ccccc3)n2)CC1 | – | 9050 | 2720 | – | – | – |
| CCOC(=O)N1CCN(C(=O)[C@H](CCC(=O)O)NC(=O)c2cc(OCC(=O)N(CC)CC)n(-c3ccccc3)n2)CC1 | – | > 10000 | > 5000 | – | – | – |
| CCOC(=O)N1CCN(C(=O)[C@H](CCC(=O)O)NC(=O)c2cc(OCC(=O)N3CC[C@@H](O)C3)n(-c3ccccc3)n2)CC1 | – | 1370 | 459 | – | – | – |
| CCOC(=O)N1CCN(C(=O)[C@H](CCC(=O)O)NC(=O)c2cc(=O)n(-c3ccccc3)[nH]2)CC1 | – | > 10000 | > 5000 | – | – | – |
| CNc1cc2[nH]c(=O)n(-c3ccc(NC(=O)NS(=O)(=O)c4ccc(Cl)s4)cc3)c(=O)c2cc1F [ELINOGREL] | – | 2810 | 23 | – | – | – |
| CCCSc1nc(N[C@@H]2C[C@H]2c2ccc(F)c(F)c2)c2nnn([C@@H]3C[C@H](OCCO)[C@@H](O)[C@H]3O)c2n1 [TICAGRELOR] | – | 1830 | 14 | – | – | – |
